Experimental data from ChEMBL document CHEMBL3804810, “A structural insight into the P1S1 binding mode of diaminoethylphosphonic and phosphinic acids, selective inhibitors of alanine aminopeptidases” (Eur J Med Chem, 2016).
Activity calls are given as the source filed them. The calls are words filed in the database; no cut-off is given here.

Molecular target: T1, Cytosol aminopeptidase (Sus scrofa) (UniProt P28839)
T1 sequence (whole entry): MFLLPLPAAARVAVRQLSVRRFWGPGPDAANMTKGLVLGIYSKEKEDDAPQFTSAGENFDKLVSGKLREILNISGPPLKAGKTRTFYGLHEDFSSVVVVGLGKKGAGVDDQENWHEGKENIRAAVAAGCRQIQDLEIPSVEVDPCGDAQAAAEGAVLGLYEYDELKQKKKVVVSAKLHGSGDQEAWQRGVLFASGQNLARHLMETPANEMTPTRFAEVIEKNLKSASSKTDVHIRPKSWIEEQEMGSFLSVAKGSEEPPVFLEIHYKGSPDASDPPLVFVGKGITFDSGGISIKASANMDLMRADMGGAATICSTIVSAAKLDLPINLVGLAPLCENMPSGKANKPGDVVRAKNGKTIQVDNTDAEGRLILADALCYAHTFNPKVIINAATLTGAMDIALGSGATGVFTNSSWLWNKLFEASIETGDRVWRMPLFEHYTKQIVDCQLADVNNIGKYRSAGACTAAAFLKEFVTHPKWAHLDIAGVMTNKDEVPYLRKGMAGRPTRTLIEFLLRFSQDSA
Assay: Inhibition of porcine kidney leucine aminopeptidase M17 using Leu-AMC as substrate up to 0.8 mM preincubated for 30 to 60 mins followed by substrate addition measured for 15 mins by spectrofluorimetric analysis

Structure (SMILES)	inhibition
NC(CN1CCOCC1)P(=O)(O)O (stereo not drawn)	inactive

Tested on: not listed separately
Assay: Inhibition of recombinant Neisseria meningitidis N-terminal His6-tagged alanyl aminopeptidase M1 expressed in Escherichia coli BL21 cells using Ala-AMC as substrate preincubated for 30 to 60 mins followed by substrate addition measured for 15 mins by spectrofluorimetric analysis

Structure (SMILES)	Ki [µM]
CN(C)CCNCC(N)P(=O)(O)O (stereo not drawn)	26
CNCC(N)P(=O)(O)O (stereo not drawn)	29.6
NCC(N)P(=O)(O)O (stereo not drawn)	0.589

Molecular target: T2, Cytosol aminopeptidase (Sus scrofa, UniProt P28839)
T2 sequence (P28839 whole entry): T1 sequence (whole entry)
Assay: Inhibition of porcine kidney leucine aminopeptidase M17 using Leu-AMC as substrate preincubated for 30 to 60 mins followed by substrate addition measured for 15 mins by spectrofluorimetric analysis
Summary of the method: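 Inhibitor concentrations were tested up to 800 μM against the porcine kidney enzyme. Values are reported as inhibition constants (Ki).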

Structure (SMILES)	Ki [µM]
CN(C)CCNCC(N)P(=O)(O)O (stereo not drawn)	72.6
NCCNCC(N)P(=O)(O)O (stereo not drawn)	289
CCCCCCNCC(N)P(=O)(O)O (stereo not drawn)	119
NC(CNCC1CCCO1)P(=O)(O)O (stereo not drawn)	69.1
NC(CCC1CCCCC1)P(=O)(O)O (stereo not drawn)	0.21

Second part, the compound after the results:

Ki [µM]	Structure (SMILES)
28.3	NC(CNC1CCCCC1)P(=O)(O)CC(Cc1ccccc1)C(=O)O (stereo not drawn)
23.8	NC(CNC1CCCCCC1)P(=O)(O)CC(Cc1ccccc1)C(=O)O (stereo not drawn)
71.1	CC(C)(C)c1ccc(CNCC(N)P(=O)(O)O)cc1 (stereo not drawn)
15.2	CC(C)CNCC(N)P(=O)(O)CC(Cc1ccccc1)C(=O)O (stereo not drawn)
21	CCCNCC(N)P(=O)(O)CC(Cc1ccccc1)C(=O)O (stereo not drawn)
108	NC(CNCCc1ccccc1)P(=O)(O)O (stereo not drawn)
7.02	Nc1ccc(CNCC(N)P(=O)(O)O)cc1 (stereo not drawn)
21.1	COc1ccc(CCNCC(N)P(=O)(O)CC(Cc2ccccc2)C(=O)O)cc1 (stereo not drawn)
19.5	COc1ccc(CCNCC(N)P(=O)(O)O)cc1 (stereo not drawn)
26.2	COc1ccc(CNCC(N)P(=O)(O)O)cc1 (stereo not drawn)
26.5	NCc1ccc(CNCC(N)P(=O)(O)O)cc1 (stereo not drawn)
240	NC1CCCCC1NCC(N)P(=O)(O)O (stereo not drawn)
64.4	NCC(N)P(=O)(O)CC(Cc1ccccc1)C(=O)O (stereo not drawn)
68.4	NC(CNCC1CCNCC1)P(=O)(O)O (stereo not drawn)
55.8	NC(CNCCN1CCNCC1)P(=O)(O)O (stereo not drawn)
20.8	NC(CNC1CCCCCC1)P(=O)(O)O (stereo not drawn)

Molecular target: T2, Cytosol aminopeptidase
Assay: Inhibition of porcine kidney leucine aminopeptidase M17 using L-leucine p-nitro-anilide as substrate by spectrophotometric analysis

Structure (SMILES)	Ki [µM]
CC(NCC(N)P(=O)(O)O)c1ccccc1 (stereo not drawn)	600
NC(CN1CCCCC1)P(=O)(O)O (stereo not drawn)	1410
NC(CNCc1ccccc1)P(=O)(O)O (stereo not drawn)	350
